Assay results reported in ChEMBL document CHEMBL1221275 (Bioorg Med Chem, 2010).

Assays:
MT4 = assay: Cytotoxicity against human MT4 cells after 4 days; format: cell-based; conditions: MT4, 96 h
Outline: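 Mock-infected MT-4 cells were used. IC50 is the concentration giving 50% inhibition of cell growth. Values are averages of at least two separate experiments.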

[1] = system: Human immunodeficiency virus 1; assay: Antiviral activity against HIV1 NL4-3 infected in human MT4 cells assessed as inhibition of viral replication after 4 days by p24 antigen based ELISA assay; format: functional, organism-based; conditions: Human immunodeficiency virus 1, NL4-3, MT4, 96 h
[2] = Therapeutic index, ratio of IC50 for human MT4 cells to EC50 for HIV1 NL4-3; format: cell-based; conditions: read-out: TI
Outline: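 TI was calculated as IC50 (growth inhibition of mock-infected MT-4 cells) divided by EC50 (inhibition of HIV-1 NL4-3 replication in MT-4 cells). Both inputs are averages of at least two separate experiments.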

Row | SMILES | IC50 (MT4) | EC50 [1] | selectivity ratio [2]
1 | Cc1cn([C@H]2C[C@H](N=[N+]=[N-])[C@@H](CO)O2)c(=O)[nH]c1=O [ZIDOVUDINE] | > 37400 nM | – | –
2 | Cc1cn([C@H]2C[C@H](N=[N+]=[N-])[C@@H](COC(=O)CC(C)(C)CC(=O)OC[C@]34CC[C@@H](C(C)C)[C@@H]3[C@H]3CC[C@@H]5[C@@]6(C)CC[C@H](OC(=O)CC(C)(C)C(=O)O)C(C)(C)[C@@H]6CC[C@@]5(C)[C@]3(C)CC4)O2)c(=O)[nH]c1=O | 9000 nM | 290 nM | 31
3 | Cc1cn([C@H]2C[C@H](N=[N+]=[N-])C(COC(=O)CCCC(=O)OC[C@]34CC[C@@H](C(C)C)[C@@H]3[C@H]3CC[C@@H]5[C@@]6(C)CC[C@H](OC(=O)CCCC(=O)O)C(C)(C)[C@@H]6CC[C@@]5(C)[C@]3(C)CC4)O2)c(=O)[nH]c1=O (some centres not stated) | 9000 nM | 93 nM | 97
4 | C=C(C)[C@@H]1CC[C@]2(COC(=O)CC(C)(C)CC(=O)OC[C@H]3O[C@@H](n4cc(C)c(=O)[nH]c4=O)C[C@@H]3N=[N+]=[N-])CC[C@]3(C)[C@H](CC[C@@H]4[C@@]5(C)CC[C@H](OC(=O)CC(C)(C)CC(=O)O)C(C)(C)[C@@H]5CC[C@]43C)[C@@H]12 | 7700 nM | 180 nM | 43
5 | C=C(C)[C@@H]1CC[C@]2(COC(=O)CCC(=O)OC[C@H]3O[C@@H](n4cc(C)c(=O)[nH]c4=O)C[C@@H]3N=[N+]=[N-])CC[C@]3(C)[C@H](CC[C@@H]4[C@@]5(C)CC[C@H](OC(=O)CC(C)(C)C(=O)O)C(C)(C)[C@@H]5CC[C@]43C)[C@@H]12 | 7100 nM | 45 nM | 158
6 | C=C(C)[C@@H]1CC[C@]2(COC(=O)CCCC(=O)O)CC[C@]3(C)[C@H](CC[C@@H]4[C@@]5(C)CC[C@H](OC(=O)CC(C)(C)C(=O)O)C(C)(C)[C@@H]5CC[C@]43C)[C@@H]12 | > 46600 nM | 310 nM | > 47
7 | Cc1cn([C@H]2C[C@H](N=[N+]=[N-])C(COC(=O)CC(C)(C)CC(=O)OC[C@]34CC[C@@H](C(C)C)[C@@H]3[C@H]3CC[C@@H]5[C@@]6(C)CC[C@H](OC(=O)CC(C)(C)CC(=O)O)C(C)(C)[C@@H]6CC[C@@]5(C)[C@]3(C)CC4)O2)c(=O)[nH]c1=O (some centres not stated) | 9800 nM | 360 nM | 27
8 | Cc1cn([C@H]2C[C@H](N=[N+]=[N-])[C@@H](COC(=O)C(C)(C)CC(=O)OC[C@]34CC[C@@H](C(C)C)[C@@H]3[C@H]3CC[C@@H]5[C@@]6(C)CC[C@H](OC(=O)CCCC(=O)O)C(C)(C)[C@@H]6CC[C@@]5(C)[C@]3(C)CC4)O2)c(=O)[nH]c1=O | 7200 nM | 260 nM | 28
9 | C=C(C)[C@@H]1CC[C@]2(COC(=O)C(C)(C)CC(=O)OC[C@H]3O[C@@H](n4cc(C)c(=O)[nH]c4=O)C[C@@H]3N=[N+]=[N-])CC[C@]3(C)[C@H](CC[C@@H]4[C@@]5(C)CC[C@H](OC(=O)CC(C)(C)C(=O)O)C(C)(C)[C@@H]5CC[C@]43C)[C@@H]12 | 5400 nM | 40 nM | 135
10 | C=C(C)[C@@H]1CC[C@]2(C(=O)O)CC[C@]3(C)[C@H](CC[C@@H]4[C@@]5(C)CC[C@H](OC(=O)CC(C)(C)C(=O)O)C(C)(C)[C@@H]5CC[C@]43C)[C@@H]12 [BEVIRIMAT] | > 5000 nM | 96 nM | > 52
11 | C=C(C)[C@@H]1CC[C@]2(COC(=O)CC(C)(C)C(=O)OC[C@H]3O[C@@H](n4cc(C)c(=O)[nH]c4=O)C[C@@H]3N=[N+]=[N-])CC[C@]3(C)[C@H](CC[C@@H]4[C@@]5(C)CC[C@H](OC(=O)CC(C)(C)C(=O)O)C(C)(C)[C@@H]5CC[C@]43C)[C@@H]12 | 7000 nM | 98 nM | 71
12 | Cc1cn([C@H]2C[C@H](N=[N+]=[N-])[C@@H](COC(=O)CC(C)(C)C(=O)OC[C@]34CC[C@@H](C(C)C)[C@@H]3[C@H]3CC[C@@H]5[C@@]6(C)CC[C@H](OC(=O)CC(C)(C)C(=O)O)C(C)(C)[C@@H]6CC[C@@]5(C)[C@]3(C)CC4)O2)c(=O)[nH]c1=O | 7700 nM | 56 nM | 138
13 | C=C(C)[C@@H]1CC[C@]2(COC(=O)CCCC(=O)OC[C@H]3O[C@@H](n4cc(C)c(=O)[nH]c4=O)C[C@@H]3N=[N+]=[N-])CC[C@]3(C)[C@H](CC[C@@H]4[C@@]5(C)CC[C@H](OC(=O)CC(C)(C)C(=O)O)C(C)(C)[C@@H]5CC[C@]43C)[C@@H]12 | 8700 nM | 60 nM | 145
14 | C=C(C)[C@@H]1CC[C@]2(COC(=O)CC(C)(C)CC(=O)OC[C@H]3O[C@@H](n4cc(C)c(=O)[nH]c4=O)C[C@@H]3N=[N+]=[N-])CC[C@]3(C)[C@H](CC[C@@H]4[C@@]5(C)CC[C@H](OC(=O)CC(C)(C)C(=O)O)C(C)(C)[C@@H]5CC[C@]43C)[C@@H]12 | 8100 nM | 63 nM | 129
15 | C=C(C)[C@@H]1CC[C@]2(COC(=O)CCC(=O)O)CC[C@]3(C)[C@H](CC[C@@H]4[C@@]5(C)CC[C@H](OC(=O)CC(C)(C)C(=O)O)C(C)(C)[C@@H]5CC[C@]43C)[C@@H]12 | 11300 nM | 180 nM | 63
16 | Cc1cn([C@H]2C[C@H](N=[N+]=[N-])[C@@H](COC(=O)C(C)(C)CC(=O)OC[C@]34CC[C@@H](C(C)C)[C@@H]3[C@H]3CC[C@@H]5[C@@]6(C)CC[C@H](OC(=O)CC(C)(C)C(=O)O)C(C)(C)[C@@H]6CC[C@@]5(C)[C@]3(C)CC4)O2)c(=O)[nH]c1=O | 9000 nM | 87 nM | 103
17 | Cc1cn([C@H]2C[C@H](N=[N+]=[N-])C(COC(=O)CC(C)(C)CC(=O)OC[C@]34CC[C@@H](C(C)C)[C@@H]3[C@H]3CC[C@@H]5[C@@]6(C)CC[C@H](OC(=O)CCCC(=O)O)C(C)(C)[C@@H]6CC[C@@]5(C)[C@]3(C)CC4)O2)c(=O)[nH]c1=O (some centres not stated) | 8500 nM | 1210 nM | 7
18 | Cc1cn([C@H]2C[C@H](N=[N+]=[N-])[C@@H](COC(=O)CC(C)(C)C(=O)OC[C@]34CC[C@@H](C(C)C)[C@@H]3[C@H]3CC[C@@H]5[C@@]6(C)CC[C@H](OC(=O)CCCC(=O)O)C(C)(C)[C@@H]6CC[C@@]5(C)[C@]3(C)CC4)O2)c(=O)[nH]c1=O | 8000 nM | 73 nM | 110
